Reference: ChEMBL document CHEMBL1138180, “Design and synthesis of new tetrazolyl- and carboxy-biphenylylmethyl-quinazolin-4-one derivatives as angiotensin II AT1 receptor antagonists” (J Med Chem, 2006)
The source made the active and inactive calls. No cut-off for these calls is given here.

Key:
[1] = target: T1, Type-1 angiotensin II receptor (Homo sapiens) (UniProt P30556); test: Displacement of [125I]-Sar(1)Ile(8)-Ang 2 from human AT1 receptor in CHO cells; assay type: cell-based
T1 sequence (whole entry): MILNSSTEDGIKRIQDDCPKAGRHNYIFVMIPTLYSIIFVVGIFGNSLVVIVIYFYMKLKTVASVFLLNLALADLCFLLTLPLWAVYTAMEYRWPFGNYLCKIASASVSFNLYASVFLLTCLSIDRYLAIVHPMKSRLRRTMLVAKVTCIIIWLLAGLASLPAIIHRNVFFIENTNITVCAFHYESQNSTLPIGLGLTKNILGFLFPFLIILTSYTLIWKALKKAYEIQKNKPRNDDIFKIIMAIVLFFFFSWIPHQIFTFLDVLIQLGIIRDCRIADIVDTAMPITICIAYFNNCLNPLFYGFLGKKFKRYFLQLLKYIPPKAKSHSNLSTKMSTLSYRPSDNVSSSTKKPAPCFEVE
Procedure, shortened: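 Membranes from CHO cells stably expressing human AT1 receptor, in 50 mM Tris-HCl pH 7.4 with 100 mM NaCl, 6 mM MgCl2 and 0.1% BSA. ~50 µg protein incubated 1 h at room temperature with 0.15 nM 125I-Sar1Ile8-Ang II, with or without competitor at 10 µM final. Bound ligand separated by centrifugation, counted as cpm. Control had DMSO and no competitor. Mean cpm ± SEM.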

Rattus norvegicus [2] = test: Reduction of the systolic blood pressure in normotensive Sprague-Dawley rat at 3 mg/kg, ip; assay type: functional, organism-based; set-up: dose 3 mg/kg; settings: Artery
Procedure, shortened: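 Normotensive male rats (230-250 g), n = 6 per group, given a single ip dose of 3 mg/kg in 0.1 mL DMSO, with a DMSO vehicle control. Systolic BP measured 2 h later by tail-cuff in conscious, cage-acclimatized rats in a 31-32 °C chamber. Mean % reduction versus control reported; ANOVA/LSD.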

Rattus norvegicus [3] = test: Reduction of the systolic blood pressure in hypertensive Sprague-Dawley rat at 3 mg/kg, ip; assay type: functional, organism-based; set-up: dose 3 mg/kg; settings: Artery
Procedure, shortened: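 Male rats (230-250 g) made hypertensive with DOCA 10 mg/kg sc daily plus 8% NaCl diet for 3-4 weeks. Single ip dose of 3 mg/kg in 0.1 mL DMSO, n = 6 per group. Systolic BP measured by tail-cuff in conscious rats 24 h before and 2 h after dosing. Normotensive and hypertensive DMSO controls included. Mean ± SE, ANOVA/LSD.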

In the case of `CCCCc1nc(Cl)c(CO)n1Cc1ccc(-c2ccccc2-c2nnn[nH]2)cc1`, the Activity [1] is reported as “Active”, the Activity (Rattus norvegicus [2]) is reported as “Active” and the Activity (Rattus norvegicus [3]) is reported as “Active”.
With `CSc1nc2ccccc2c(=O)n1Cc1ccc(-c2ccccc2C(=O)O)cc1` the Activity [1] was “Active”, the Activity (Rattus norvegicus [2]) was “Active” and the Activity (Rattus norvegicus [3]) was “Active”.
For `CSc1nc2ccccc2c(=O)n1Cc1ccc(-c2ccccc2-c2nn[nH]n2)cc1`, the Activity [1] was “Active”, the Activity (Rattus norvegicus [2]) was “Active” and the Activity (Rattus norvegicus [3]) was “Active”.
For `Oc1nc(SCc2ccc(-c3ccccc3-c3nn[nH]n3)cc2)nc2ccccc12`, the Activity [1] was “inactive”.
In the case of `O=c1[nH]c2ccccc2c(=O)n1Cc1ccc(-c2ccccc2-c2nn[nH]n2)cc1`, the Activity [1] is reported as “Active”, the Activity (Rattus norvegicus [2]) is reported as “Active” and the Activity (Rattus norvegicus [3]) is reported as “Active”.
